# According to the RNAGym collection of RNA variant scans (doi:10.1126/science.aae0568):
# Fewer inactive variants are shown than the library holds.
# B1: tRNA (parent)
# chain: GUUCCGUUGGCGUAAUGGUAACGCGUCUCCCUCCUAAGGAGAAGACUGCGGGUUCGAGUCCCGUACGGAACG
# Variants of: B1
# Assay: yeast fitness relative to wild type (ratio to wild type); higher = fitter; tRNA-Arg(CCU), competitive growth, 37 C, YPD
# How it was run: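 Variants of the tRNA-Arg(CCU) gene, chemically synthesised with a 3% per-site mutation rate at 69 sites, were placed at the native genomic locus in Saccharomyces cerevisiae. The pooled strains were competed in YPD at 37°C for 24 hours in six parallel replicates. Gene amplicons from the start population and from each end population were read by 100-nucleotide paired-end sequencing. Darwinian fitness relative to wild type came from changes in genotype frequencies; genotypes needed ≥ 100 starting reads, and estimates < 0.5 were set to 0.5.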
row,Variant,yeast fitness
1,U7A G9C C30U C34G G68C,0.56
2,U7A C34U C66G,≤ 0.5
3,U7A C55A,0.571
4,U7A C55U,0.555
5,U7A U13G C55G,≤ 0.5
6,U7A G10A C30A A43C C66U,0.553
7,U7A G9C G17C,0.55
8,U7A C34A G56C,0.541
9,U7A G41A C61A,≤ 0.5
10,U7A C30U C46U C55G,≤ 0.5
11,U7A C60G A70C,≤ 0.5
12,U7A U16C G17A C34G A45C G52C,≤ 0.5
13,U7A U16C G17A C29U C31A C55A,≤ 0.5
14,U7A G10A C33A A36C A69U,≤ 0.5
15,U7A G12A C30U,≤ 0.5
16,U7A C55G G58C,≤ 0.5
17,U7A U8A G10C C27G C34G A43G C55U,≤ 0.5
18,U7A C34G,0.543
19,U7A C34A G56C A65G,≤ 0.5
20,U7A G38A G52C A57C,≤ 0.5
21,U7A U53A A69C,0.545

row,Variant,yeast fitness
1,U7A C46G C61U,0.601
2,U7A G10U,0.614
3,U7A G10C,0.617
4,U7A U8A G41A A70U,≤ 0.5
5,U7A U32A C61G,≤ 0.5
6,U7A G9A G17A C24A,≤ 0.5
7,U7A U16C,0.751
8,U7A G23C C46G G51C U53A,≤ 0.5
9,U7C A15G G17A A65C A70G,≤ 0.5
10,U7A C46A C66A,≤ 0.5
11,U7A C49A A69C,≤ 0.5
12,U7A C33A A45C,0.54
13,U7A U16C A21U U26A C46U,0.681
14,U7A G9C G17C G48A G68C,≤ 0.5
15,U7A G18A,0.689
16,U7A U53A,≤ 0.5
17,U7A U47A C55G G68A,≤ 0.5
18,U7A U19A C29A G68C,≤ 0.5
19,U7A G51A G52A A70G,≤ 0.5
20,U7C A20C,0.844
21,U7A G17A U59A,≤ 0.5

row,Variant,yeast fitness
1,U7A G9C G17C C61U C62G A65C,≤ 0.5
2,U7A G9C C24A A43U G52A,≤ 0.5
3,U7A C33U A42C U64C A70G,≤ 0.5
4,U7C A14G U19G C29G C49A G52C,≤ 0.5
5,U7A G10A A15U,0.568
6,U7A G10C C30G A36U,≤ 0.5
7,U7A G50A C62U A69C,0.614
8,U7C A14C A65C,0.533
9,U7A G9C U13C G58C A65C A69G,≤ 0.5
10,U7A U8A G10C C27G C34G A42G C55U,≤ 0.5
11,U7A C34G C62U G68C,0.559
12,U7A G10A C55U C61G A65G G68A,≤ 0.5
13,U7A G9A C24A,≤ 0.5
14,U7C A15C,0.639
15,U7A G9C G17C G48A A69C,≤ 0.5
16,U7A U8C G17A C27G C29U U32C A43C G52A,≤ 0.5
17,U7A C34U A65G C66G,≤ 0.5
18,U7A U59A,0.778
19,U7A U59C,0.662
20,U7C A14G U19G C29G C49A G52C G63A,≤ 0.5
21,U7A G17C G51A,≤ 0.5

row,Variant,yeast fitness
1,U7A G9C A40C U47C,≤ 0.5
2,U7A C29U C31A,≤ 0.5
3,U7A G10C C22U C27G C66U,≤ 0.5
4,U7A C30A G51A,≤ 0.5
5,U7A U16C G17A C29U C31A G51U C66G G67U,≤ 0.5
6,U7A G17A C24U C34A A40G C61U A69U,≤ 0.5
7,U7A C60A,0.577
8,U7A G10A A20C C29A C55G G63C,≤ 0.5
9,U7A U16C G23A C24U U35A C60A A69C,≤ 0.5
10,U7A G10C G41A,≤ 0.5
11,U7A G9C,0.674
12,U7A C30U C33U C46U G68U,≤ 0.5
13,U7A G10C C31G G67U,≤ 0.5
14,U7A C29G G50A U64C,≤ 0.5
15,U7A U8A G25A A40C C60U,≤ 0.5
16,U7A G44C C66U,≤ 0.5
17,U7A U19G G58A,≤ 0.5
18,U7A G9C A40C,0.623
19,U7C A14G C29U C31U C33U C55U,≤ 0.5
20,U7A C34U C49A,≤ 0.5
